Test results from paper PMC5014123 (Nature communications, 2015).
Read-outs that look alike come from different tables or passages of the source.

What was measured:
Panc1_A8 cells = assay: Invasion assay of Panc1_A8 cells; format: cell-based, human; settings: matrigel, 10 µM, 18h
How it was run: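 Panc1_ctrl and Panc1_A8 cells were run in duplicate with the ERK1/2 inhibitor U0126 (10 uM) for 18 h. Invasiveness is expressed relative to control. Statistics were by ANOVA and Student's t-test.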

MMP-2 = assay: PrAMA inference of MMP-2 activity in PDAC cell lines; format: cell-based, human; settings: Panc1_A8 cells, 1 µM, 24 hours, relative to vehicle
How it was run: (§1)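 Cells were cultured in duplicate for 24 h in serum-free, phenol-red-free DMEM, and medium and sucrose-buffer membrane fractions were collected. […] Activities were inferred from fold-change cleavage rates against purified-enzyme specificity matrices, in three repeats. Panc1_A8 received 1 uM test compound for 24 h versus vehicle; AsPC-1 knockdowns were compared with shCtrl.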

MMP-14 = assay: PrAMA inference of MMP-14 activity in PDAC cell lines; format: cell-based, human; settings: Panc1_A8 cells, 1 µM, 24 hours, relative to vehicle
How it was run: as §1

ADAM8 [1] = target: T1, ADAM8 (Homo sapiens, UniProt P78325); assay: PrAMA inference of ADAM8 activity in PDAC cell lines; format: cell-based; settings: Panc1_A8 cells, 1 µM, 24 hours, relative to vehicle
T1 sequence (P78325 17-824): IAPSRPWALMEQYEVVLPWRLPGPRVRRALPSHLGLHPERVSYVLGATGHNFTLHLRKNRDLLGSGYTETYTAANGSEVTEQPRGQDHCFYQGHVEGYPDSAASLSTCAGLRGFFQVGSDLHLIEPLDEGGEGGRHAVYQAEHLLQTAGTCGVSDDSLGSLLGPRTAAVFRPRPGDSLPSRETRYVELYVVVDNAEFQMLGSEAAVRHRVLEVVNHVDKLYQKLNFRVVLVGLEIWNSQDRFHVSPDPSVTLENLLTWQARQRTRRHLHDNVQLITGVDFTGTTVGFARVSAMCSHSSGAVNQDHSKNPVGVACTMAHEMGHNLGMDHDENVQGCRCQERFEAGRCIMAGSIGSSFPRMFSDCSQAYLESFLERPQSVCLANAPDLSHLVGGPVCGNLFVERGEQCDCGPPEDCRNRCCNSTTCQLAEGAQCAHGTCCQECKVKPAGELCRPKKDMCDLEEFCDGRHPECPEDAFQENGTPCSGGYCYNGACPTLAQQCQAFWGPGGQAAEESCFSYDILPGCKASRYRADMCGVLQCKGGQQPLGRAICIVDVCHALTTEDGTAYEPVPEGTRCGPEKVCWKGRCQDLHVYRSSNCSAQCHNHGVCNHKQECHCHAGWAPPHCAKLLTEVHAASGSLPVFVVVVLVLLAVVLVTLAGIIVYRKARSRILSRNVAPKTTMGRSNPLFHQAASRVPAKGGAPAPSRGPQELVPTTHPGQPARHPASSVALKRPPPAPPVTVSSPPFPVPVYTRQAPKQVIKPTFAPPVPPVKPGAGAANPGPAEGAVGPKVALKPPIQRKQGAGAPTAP

ERK1/2 phosphorylation = assay: Western blot of ERK1/2 phosphorylation in Panc1 cells; format: cell-based, human; settings: Panc1_A8 cells; BK-1361 500 nM; U0126 10 µM
How it was run: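 ERK1/2 phosphorylation in Panc1_ctrl and Panc1_A8 cell lysates was detected by western blot with antibodies against the phosphorylated kinase forms, with or without 500 nM test compound.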

ADAM8 [2] = target: T1, ADAM8; format: cell-based
ADAM8 [3] = target: T2, ADAM8 (Homo sapiens, UniProt P78325); format: biochemical
T2 sequence (P78325 17-497): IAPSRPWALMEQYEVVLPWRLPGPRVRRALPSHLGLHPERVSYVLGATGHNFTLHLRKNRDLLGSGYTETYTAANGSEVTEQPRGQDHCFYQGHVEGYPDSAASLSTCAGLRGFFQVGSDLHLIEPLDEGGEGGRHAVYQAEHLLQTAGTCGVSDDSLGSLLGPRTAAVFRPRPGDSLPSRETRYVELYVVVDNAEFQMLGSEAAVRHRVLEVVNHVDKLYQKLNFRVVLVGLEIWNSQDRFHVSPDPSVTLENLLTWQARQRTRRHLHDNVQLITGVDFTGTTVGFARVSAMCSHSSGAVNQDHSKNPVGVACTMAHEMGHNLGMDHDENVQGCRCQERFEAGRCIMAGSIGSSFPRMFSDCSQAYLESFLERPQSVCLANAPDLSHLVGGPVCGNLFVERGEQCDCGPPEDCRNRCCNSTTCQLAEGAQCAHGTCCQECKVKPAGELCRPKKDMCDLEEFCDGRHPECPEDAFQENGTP

ADAM8 activity (PrAMA), Panc1_A8 (ADAM8 [1]) | IC50 (ADAM8 [2]) [nM] | IC50 (ADAM8 [3]) [nM] | SMILES | invasion of Panc1_A8 cells (ERK1/2 inhibitor) (Panc1_A8 cells) | MMP-2 activity (PrAMA), Panc1_A8 (MMP-2) | MMP-14 activity (PrAMA), Panc1_A8 (MMP-14) | ERK1/2 phosphorylation (pERK1/2) (ERK1/2 phosphorylation)
not affected | – | – | N#CC(=C(/N)Sc1ccccc1N)/C(C#N)=C(/N)Sc1ccccc1N [U0126] | decreased invasion | slight effect | greater effect | blocked ERK1/2 phosphorylation
reduced | 57 ± 6 | – | CNC(=O)[C@H](Cc1ccccc1)NC(=O)[C@H](CC(C)C)[C@H](CSc1cccs1)C(=O)NO [BB-94, Batimastat] | – | reduced | reduced | –
– | 1250 ± 103 | 1050 ± 154 | CNC(=O)[C@@H](NC(=O)[C@H](CC(C)C)[C@H](O)C(=O)NO)C(C)(C)C [BB-2516, Marimastat] | – | – | – | –
